Data: BindingDB's records for doi:10.1016/j.bmcl.2009.03.011 (Cytrx, 2009)

Molecular target: T1, Heat shock factor protein 1 (Homo sapiens, UniProt Q00613)
T1 sequence (Q00613 whole entry): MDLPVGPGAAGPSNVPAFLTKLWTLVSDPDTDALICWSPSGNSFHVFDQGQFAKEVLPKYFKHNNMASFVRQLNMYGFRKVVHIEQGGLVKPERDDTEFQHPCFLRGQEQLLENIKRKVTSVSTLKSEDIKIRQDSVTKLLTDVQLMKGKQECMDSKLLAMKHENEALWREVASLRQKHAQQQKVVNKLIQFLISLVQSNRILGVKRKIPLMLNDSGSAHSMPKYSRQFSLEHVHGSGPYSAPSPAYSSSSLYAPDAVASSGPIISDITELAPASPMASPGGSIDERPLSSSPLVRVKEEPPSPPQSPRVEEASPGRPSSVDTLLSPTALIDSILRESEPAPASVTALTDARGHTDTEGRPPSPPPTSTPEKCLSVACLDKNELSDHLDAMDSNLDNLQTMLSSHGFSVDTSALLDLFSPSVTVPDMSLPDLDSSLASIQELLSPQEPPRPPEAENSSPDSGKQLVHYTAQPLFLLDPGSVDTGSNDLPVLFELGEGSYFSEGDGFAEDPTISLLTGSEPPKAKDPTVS
Assay: Transcriptional activation of HSF1 in heat shock stress-induced human HeLa cells assessed as granule formation treated 1 hr before heat shock challenge measured after 2 hrs by immunocytochemical staining
Procedure, shortened: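 HeLa cells given compound 1 h, then heat shock at 41 °C for 2 h without recovery; HSF1 immunocytochemical staining, quantified by high-content imaging. Range 0.3–80 µM, twofold dilution, 200-fold overall.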

Question: For `OC(CO/N=C(\Cl)c1nc2c(F)cccc2o1)CN1CCCCC1` (configuration not stated) [4-fluoro-N-(2-hydroxy-3-(piperidin-1-yl)propoxy)benzo[d]oxazole-2-carbimidoyl chloride], which EC50 is on record?
Answer: The EC50 was 20.2 µM.

Question: With `CCS(=O)(=O)c1ccc2oc(/C(Cl)=N/OCC(O)CN3CCCCC3)nc2c1` (configuration not stated) [5-(ethylsulfonyl)-N-(2-hydroxy-3-(piperidin-1-yl)propoxy)benzo[d]oxazole-2-carbimidoyl chloride] as the molecule, how does the EC50 read?
Answer: The EC50 was 42.9 µM.

Question: Which EC50 does the source give for `OC(CO/N=C(\Cl)c1nc2cc(Cl)ccc2o1)CN1CCCCC1` (configuration not stated) [5-chloro-N-(2-hydroxy-3-(piperidin-1-yl)propoxy)benzo[d]oxazole-2-carbimidoyl chloride] here?
Answer: Its EC50 is 20.9 µM.

Question: For `OC(CO/N=C(\Cl)c1nc2cc(F)ccc2o1)CN1CCCCC1` (configuration not stated) [5-fluoro-N-(2-hydroxy-3-(piperidin-1-yl)propoxy)benzo[d]oxazole-2-carbimidoyl chloride], which EC50 is on record?
Answer: Its EC50 is 51.3 µM.

Question: `CN(C)S(=O)(=O)c1ccc2nc(/C(Cl)=N/OCC(O)CN3CCCCC3)oc2c1` (configuration not stated) [6-(N,N-dimethylsulfamoyl)-N-(2-hydroxy-3-(piperidin-1-yl)propoxy)benzo[d]oxazole-2-carbimidoyl chloride] was tested. Which EC50 did it give?
Answer: The EC50 was 41.6 µM.

Question: For `OC(CO/N=C(\Cl)c1nc2ccc(Cl)cc2o1)CN1CCCCC1` (configuration not stated) [6-chloro-N-(2-hydroxy-3-(piperidin-1-yl)propoxy)benzo[d]oxazole-2-carbimidoyl chloride], which EC50 is on record?
Answer: Its EC50 is 22.9 µM.

Question: For `OC(CO/N=C(\Cl)c1nc2ccc(F)cc2o1)CN1CCCCC1` (configuration not stated) [6-fluoro-N-(2-hydroxy-3-(piperidin-1-yl)propoxy)benzo[d]oxazole-2-carbimidoyl chloride], which EC50 is on record?
Answer: Its EC50 is 29.4 µM.

Question: Which EC50 does the source give for `OC(CO/N=C(\Cl)c1nc2cccc(F)c2o1)CN1CCCCC1` (configuration not stated) [7-fluoro-N-(2-hydroxy-3-(piperidin-1-yl)propoxy)benzo[d]oxazole-2-carbimidoyl chloride] here?
Answer: Its EC50 is 18.5 µM.

Question: For `CCCN(C[C@H](O)CO/N=C(\Cl)c1nc2ccccc2o1)C(C)C` [(S)-N-(2-hydroxy-3-(isopropyl(propyl)amino)propoxy)benzo[d]oxazole-2-carbimidoyl chloride], which EC50 is on record?
Answer: Its EC50 is 24.1 µM.

Question: Which EC50 does the source give for `CC(C)N(CCO)CC(O)CO/N=C(\Cl)c1nc2ccccc2o1` (configuration not stated) [N-(2-hydroxy-3-((2-hydroxyethyl)(isopropyl)amino)propoxy)benzo[d]oxazole-2-carbimidoyl chloride] here?
Answer: Its EC50 is 28.7 µM.

Question: For `Cc1ccc2oc(/C(Cl)=N/OCC(O)CN3CCCCC3)nc2c1` (configuration not stated) [N-(2-hydroxy-3-(piperidin-1-yl)propoxy)-5-methylbenzo[d]oxazole-2-carbimidoyl chloride], which EC50 is on record?
Answer: The EC50 was 41.6 µM.

Question: Which EC50 does the source give for `Cc1ccc2nc(/C(Cl)=N/OCC(O)CN3CCCCC3)oc2c1` (configuration not stated) [N-(2-hydroxy-3-(piperidin-1-yl)propoxy)-6-methylbenzo[d]oxazole-2-carbimidoyl chloride] here?
Answer: The EC50 was 31 µM.

Question: For `OC(CO/N=C(\Cl)c1nc2ccccc2o1)CN1CCCCC1` (configuration not stated) [N-(2-hydroxy-3-(piperidin-1-yl)propoxy)benzo[d]oxazole-2-carbimidoyl chloride], which EC50 is on record?
Answer: The EC50 was 41.7 µM.

Question: How did the EC50 turn out when `OC(CO/N=C(\Cl)c1nc2ccccc2s1)CN1CCCCC1` (configuration not stated) [N-(2-hydroxy-3-(piperidin-1-yl)propoxy)benzo[d]thiazole-2-carbimidoyl chloride] was run?
Answer: The EC50 was 52.6 µM.

Question: How did the EC50 turn out when `OC(CO/N=C(\Cl)c1nc2c(ccc3ccccc32)o1)CN1CCCCC1` (configuration not stated) [N-(2-hydroxy-3-(piperidin-1-yl)propoxy)naphtho[1,2-d]oxazole-2-carbimidoyl chloride] was run?
Answer: Its EC50 is 12.1 µM.

Question: How did the EC50 turn out when `OC(CO/N=C(\Cl)c1nc2ccccc2s1)CN1CCCC1` (configuration not stated) [N-(2-hydroxy-3-(pyrrolidin-1-yl)propoxy)benzo[d]thiazole-2-carbimidoyl chloride] was run?
Answer: The EC50 was 62.8 µM.

Question: Which EC50 does the source give for `CC1CCCC(C)N1CC(O)CO/N=C(\Cl)c1nc2ccccc2o1` (configuration not stated) [N-(3-(2,6-dimethylpiperidin-1-yl)-2-hydroxypropoxy)benzo[d]oxazole-2-carbimidoyl chloride] here?
Answer: The EC50 was 32.4 µM.

Question: How did the EC50 turn out when `CC1CC(C)CN(CC(O)CO/N=C(\Cl)c2nc3ccccc3o2)C1` (configuration not stated) [N-(3-(3,5-dimethylpiperidin-1-yl)-2-hydroxypropoxy)benzo[d]oxazole-2-carbimidoyl chloride] was run?
Answer: Its EC50 is 17.4 µM.

Question: For `OC(CO/N=C(\Cl)c1nc2ccccc2o1)CN1CCCC(F)C1` (configuration not stated) [N-(3-(3-fluoropiperidin-1-yl)-2-hydroxypropoxy)benzo[d]oxazole-2-carbimidoyl chloride], which EC50 is on record?
Answer: The EC50 was 52.6 µM.

Question: Which EC50 does the source give for `CC(C)N(CCCF)CC(O)CO/N=C(\Cl)c1nc2ccccc2o1` (configuration not stated) [N-(3-((3-fluoropropyl)(isopropyl)amino)-2-hydroxypropoxy)benzo[d]oxazole-2-carbimidoyl chloride] here?
Answer: Its EC50 is 22.8 µM.

Question: With `CC(C)N(CC(O)CO/N=C(\Cl)c1nc2ccccc2o1)CC1CC1` (configuration not stated) [N-(3-((cyclopropylmethyl)(isopropyl)amino)-2-hydroxypropoxy)benzo[d]oxazole-2-carbimidoyl chloride] as the molecule, how does the EC50 read?
Answer: Its EC50 is 12.4 µM.

Question: With `CCCCN(CCCC)CC(O)CO/N=C(\Cl)c1nc2ccccc2o1` (configuration not stated) [N-(3-(dibutylamino)-2-hydroxypropoxy)benzo[d]oxazole-2-carbimidoyl chloride] as the molecule, how does the EC50 read?
Answer: The EC50 was 20.9 µM.

Question: How did the EC50 turn out when `CCN(CC)CC(O)CO/N=C(\Cl)c1nc2ccccc2o1` (configuration not stated) [N-(3-(diethylamino)-2-hydroxypropoxy)benzo[d]oxazole-2-carbimidoyl chloride] was run?
Answer: The EC50 was 27.1 µM.

Question: For `CC(C)N(CC(O)CO/N=C(\Cl)c1nc2ccccc2o1)C(C)C` (configuration not stated) [N-(3-(diisopropylamino)-2-hydroxypropoxy)benzo[d]oxazole-2-carbimidoyl chloride], which EC50 is on record?
Answer: The EC50 was 25.5 µM.

Question: `CCCN(CCC)CC(O)CO/N=C(\Cl)c1nc2ccccc2o1` (configuration not stated) [N-(3-(dipropylamino)-2-hydroxypropoxy)benzo[d]oxazole-2-carbimidoyl chloride] was tested. Which EC50 did it give?
Answer: Its EC50 is 23.9 µM.

Question: For `CCCN(CC)CC(O)CO/N=C(\Cl)c1nc2ccccc2o1` (configuration not stated) [N-(3-(ethyl(propyl)amino)-2-hydroxypropoxy)benzo[d]oxazole-2-carbimidoyl chloride], which EC50 is on record?
Answer: Its EC50 is 23 µM.

Question: How did the EC50 turn out when `CC(C)N(CC(O)CO/N=C(\Cl)c1nc2ccccc2o1)C(C)(C)C` (configuration not stated) [N-(3-(tert-butyl(isopropyl)amino)-2-hydroxypropoxy)benzo[d]oxazole-2-carbimidoyl chloride] was run?
Answer: Its EC50 is 16.6 µM.
